Data set [1] is described as follows: Drug uptake in tumor cells in Fischer rat transplanted with rat 9L cells after 60 mins. The class given is ADME, Neoplasm. The conditions noted are these: read-out: Drug uptake. The method in brief: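 Fischer rats bearing intracranially implanted 9L gliosarcoma tumours received the [123I]-labelled amino acid by injection. Radioactivity in tumour and normal tissues was counted at 30, 60 and 120 min post-injection, with n=5 per time point. Values were expressed as percent injected dose per gram tissue (%ID/g).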

The species named for the next data set is Rattus norvegicus. In words: Ratio of drug uptake in tumor to brain in Fischer rat transplanted with rat 9L cells. The class given is ADME, organism-based. An outline of the steps: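 Fischer rats with intracranial 9L gliosarcoma received [123I] tracer; tumor and brain radioactivity measured at 30, 60, 120 min p.i. (n=5 per time point) as %ID/g, ratio taken as tumor over brain uptake.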

Data set [2] concerns 9L. Briefly: Inhibition of drug uptake in rat 9L cells. It counts as cell-based. The method in brief:
(§1)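 9L rat gliosarcoma cells incubated with [123I] tracer in HBSS for 30 min at 37°C, with or without 10 mM BCH (L-type transport inhibitor) or MeAIB (A-type inhibitor); uptake expressed as %ID per 1×10^6 cells, inhibition relative to uninhibited controls; significance by 1-way ANOVA.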

For data set [3], the system named is 9L. In words: Inhibition of drug uptake in rat 9L cells in presence of 10 mM BCH relative to control. It counts as cell-based. The method in brief:
as §1

Data set [4] is described as follows: Drug uptake in tumor cells of Fischer rat brain transplanted with rat 9L cells. The class given is ADME, cell-based. The conditions noted are these: read-out: Drug uptake. An outline of the steps:
(§2)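 [123I]-labelled amino acid given to Fischer rats bearing intracranially implanted 9L gliosarcoma; tumor and normal tissue radioactivity counted at 30, 60 and 120 min post injection, n=5 per time point; expressed as percent injected dose per gram tissue (%ID/g).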

Data set [5] can be described thus: Drug uptake in normal brain tissue in Fischer rat transplanted with rat 9L cells. The class given is ADME, tissue-based. The method in brief: as §2
The test system of data set [6] is 9L. Briefly: Inhibition of drug uptake in rat 9L cells in presence of 10 mM MeAIB relative to control. It counts as cell-based. An outline of the steps: as §1

Regarding `N[C@]1(C(=O)O)C[C@@H](C[18F])C1`, the tissue uptake at 1 h in data set [1] is 2.5 %ID/g. In the data set listed under Rattus norvegicus, the Ratio is recorded as 8.9.

`NC1(C(=O)O)CC(=C[123I])C1` (configuration not stated): the Drug uptake stood at 8.4 %ID in the data set with 9L [2] and 92.3% with 9L [3]. In addition, the values for the tissue uptake in data set [4] and in data set [5] were 0.83 %ID/g and under 0.4 %ID/g, respectively. For the same compound, in the data set listed under Rattus norvegicus, the Ratio is reported as 4.7.

Turning to `N[C@]1(C(=O)O)C[C@@H](/C=C/[123I])C1`, the results for the Drug uptake in the data set on 9L [2] and with 9L [3] were 8.4 %ID and 92.3%, respectively. The tissue uptake in data set [4] was 0.83 %ID/g; in data set [5], under 0.4 %ID/g. In addition, the Ratio in the data set filed under Rattus norvegicus was 6.5.

For the compound `N[C@]1(C(=O)O)C[C@H](/C=C/[123I])C1`, the Drug uptake in the data set with 9L [2] stood at 8.4 %ID; in the data set with 9L [3] it was 92.3%. Moreover, the Activity entry in the data set on 9L [6] is “Not Active”. For the same compound, the tissue uptake in data set [4] was 0.83 %ID/g; in data set [5] it was under 0.4 %ID/g. For the same compound, the Ratio in the data set listed under Rattus norvegicus was found to be 7.3.

`N[C@]1(C(=O)O)C[C@H](C[18F])C1`: the tissue uptake at 1 h in data set [1] was determined as 1.59 %ID/g. In addition, the Ratio in the data set listed under Rattus norvegicus was found to be 6.9.

With `N[C@]1(C(=O)O)C[C@@H]([18F])C1` [FLUCICLOVINE F18], in data set [1], the tissue uptake at 1 h stood at 1.72 %ID/g. In addition, in the data set filed under Rattus norvegicus, the Ratio was 6.6.

(Values after ChEMBL document CHEMBL1141513, “Synthesis and evaluation of [123I] labeled iodovinyl amino acids syn-, anti-1-amino-3-[2-iodoethenyl]-cyclobutane-1-carboxylic acid, and 1-amino-3-iodomethylene-cyclobutane-1-carboxylic acid as potential SPECT brain tumor imaging agents” (Bioorg Med Chem Lett, 2008).)
